Laboratory results taken from ChEMBL document CHEMBL1154855 (Eur J Med Chem, 2010).
Converted amounts (≈) assume the structure as drawn.

Columns and labels:
HEL [1] = test: Cytotoxicity against acyclovir-sensitive Herpes simplex virus 1 KOS infected HEL cells by trypan blue exclusion method; assay type: cell-based; conditions: human
How it was run: (§1)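 Uninfected confluent cultures were run in parallel with the infected cultures. Medium was replaced by 1 ml maintenance medium with serial compound concentrations; cell controls received no compound. Cultures were incubated at 37 °C. After 2 and 7 days, compound was withdrawn and viability was determined by trypan blue exclusion.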

HEL [2] = test: Cytotoxicity against Herpes simplex virus 1 KOS infected HEL cells by trypan blue exclusion method; assay type: cell-based; conditions: human, hel; how it was run: as §1
HEL [3] = test: Cytotoxicity against Vaccinia virus infected HEL cells by trypan blue exclusion method; assay type: cell-based; conditions: human, hel; how it was run: as §1
HEL [4] = test: Cytotoxicity against VSV infected HEL cells by trypan blue exclusion method; assay type: cell-based; conditions: human, hel; how it was run: as §1
[5] = system: Vesicular stomatitis virus; test: Antiviral activity against VSV infected in HEL cells assessed as protection from virus-induced cytopathogenicity after 1 to 2 days by MTT assay; assay type: functional, organism-based
HEL [6] = test: Cytotoxicity against Herpes simplex virus 2 G infected HEL cells by trypan blue exclusion method; assay type: cell-based; conditions: human, hel; how it was run: as §1
Klebsiella pneumoniae = test: Antibacterial activity against Klebsiella pneumoniae after 24 hrs by broth microdilution method; assay type: functional
How it was run: (§2)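 Clinical isolates. Each dilution received 100 μl of 0.5 McFarland fresh culture. Solvent (DMSO), growth and standard controls were included. Tubes were incubated at 37 °C for 24 h. MIC is the highest dilution showing no turbidity. Tests were run in triplicate, with at least two repetitions.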

Streptococcus viridans = test: Antibacterial activity against Streptococcus viridans after 24 hrs by broth microdilution method; assay type: functional; how it was run: as §2
Escherichia coli = test: Antibacterial activity against Escherichia coli after 24 hrs by broth microdilution method; assay type: functional; how it was run: as §2
Proteus mirabilis = test: Antibacterial activity against Proteus mirabilis after 24 hrs by broth microdilution method; assay type: functional; how it was run: as §2
Punta Toro virus = test: Antiviral activity against Punta Toro virus infected in african green monkey Vero cells assessed as protection from virus-induced cytopathogenicity by MTT assay; assay type: functional, organism-based
Influenza B virus = test: Antiviral activity against Influenza B virus infected in MDCK cells assessed as protection from virus-induced cytopathogenicity after 6 to 7 days by MTT assay; assay type: functional, organism-based
Human alphaherpesvirus 2 = test: Antiviral activity against Herpes simplex virus 2 G infected in HEL cells assessed as protection from virus-induced cytopathogenicity after 2 to 3 days by MTT assay; assay type: functional, organism-based; conditions: Human alphaherpesvirus 2, strain G
Influenza A virus [7] = test: Antiviral activity against Influenza A virus H1N1 infected in MDCK cells assessed as protection from virus-induced cytopathogenicity after 6 to 7 days by MTT assay; assay type: functional, organism-based
[8] = Cytotoxicity against HIV1 3B-infected human MT4 cells by MTT assay; assay type: cell-based; conditions: MT4 cells infected with HIV-1 3B
How it was run: (§3)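 MT-4 cells (3 × 10^4 per well) were cultured in microdilution trays with various concentrations of compound, then incubated 5 days at 37 °C, and viable cell number was read by MTT.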

[9] = system: Respiratory syncytial virus; test: Antiviral activity against Respiratory syncytial virus infected in human HeLa cells assessed as protection from virus-induced cytopathogenicity after 4 days by MTT assay; assay type: functional, organism-based; conditions: 96 h
Feline coronavirus = test: Antiviral activity against Feline coronavirus infected in cat CRFK cells assessed as protection from virus-induced cytopathogenicity by MTT assay; assay type: functional, organism-based; conditions: Alphacoronavirus 1, CRFK
Influenza A virus [10] = test: Antiviral activity against Influenza A virus H3N2 infected in MDCK cells assessed as protection from virus-induced cytopathogenicity after 6 to 7 days by MTT assay; assay type: functional, organism-based
[11] = Cytotoxicity against HIV2 ROD infected human MT4 cells by MTT assay; assay type: cell-based; conditions: MT4 cells infected with HIV-2 ROD; how it was run: as §3
[12] = system: Human immunodeficiency virus 2; test: Antiviral activity against HIV2 ROD infected in human MT4 cells assessed as protection from virus-induced cytopathogenicity after 5 days by MTT assay; assay type: functional, organism-based; conditions: Human immunodeficiency virus 2, ISOLATE ROD, MT4, 120 h
How it was run: (§4)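 MT-4 cells at 3 × 10^4 per well were infected with HIV (IIIB or ROD) at 50% cell culture infective doses. Graded compound concentrations were added immediately after infection. Plates were incubated for 5 days at 37 °C and viable cells were counted by MTT.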

Human respirovirus 3 = test: Antiviral activity against PIV 3 infected in african green monkey Vero cells assessed as protection from virus-induced cytopathogenicity after 6 to 7 days by MTT assay; assay type: functional, organism-based; conditions: Human respirovirus 3, Vero
[13] = system: Mammalian orthoreovirus 1; test: Antiviral activity against Reovirus 1 infected in african green monkey Vero cells assessed as protection from virus-induced cytopathogenicity after 6 to 7 days by MTT assay; assay type: functional, organism-based; conditions: Mammalian orthoreovirus 1, Vero
[14] = system: Human immunodeficiency virus 1; test: Antiviral activity against HIV1 3B-infected in human MT4 cells assessed as protection from virus-induced cytopathogenicity after 5 days by MTT assay; assay type: functional, organism-based; conditions: Human immunodeficiency virus 1, 3B, MT4, 120 h; how it was run: as §4
Sindbis virus = test: Antiviral activity against Sindbis virus infected in african green monkey Vero cells assessed as protection from virus-induced cytopathogenicity after 2 to 3 days by MTT assay; assay type: functional, organism-based
[15] = system: Vesicular stomatitis virus; test: Antiviral activity against VSV infected in human HeLa cells assessed as protection from virus-induced cytopathogenicity after 1 to 2 days by MTT assay; assay type: functional, organism-based
HeLa [16] = test: Cytotoxicity against Human coxsackievirus B4 infected human HeLa cells by trypan blue exclusion method; assay type: cell-based; conditions: hela; how it was run: as §1
Vero [17] = test: Cytotoxicity against PIV 3 infected african green monkey Vero cells by trypan blue exclusion method; assay type: cell-based; conditions: chlorocebus sabaeus, vero; how it was run: as §1
Vero [18] = test: Cytotoxicity against Punta Toro virus infected african green monkey Vero cells by trypan blue exclusion method; assay type: cell-based; conditions: chlorocebus sabaeus, vero; how it was run: as §1
[19] = Cytotoxicity against Feline herpesvirus infected cat CRFK cells by trypan blue exclusion method; assay type: cell-based, Felis catus; conditions: crfk; how it was run: as §1
Felid alphaherpesvirus 1 = test: Antiviral activity against Feline herpesvirus infected in cat CRFK cells assessed as protection from virus-induced cytopathogenicity by MTT assay; assay type: functional, organism-based; conditions: Felid alphaherpesvirus 1, CRFK
HeLa [20] = test: Cytotoxicity against VSV infected human HeLa cells by trypan blue exclusion method; assay type: cell-based; conditions: hela; how it was run: as §1
Vero [21] = test: Cytotoxicity against Human coxsackievirus B4 infected african green monkey Vero cells by trypan blue exclusion method; assay type: cell-based; conditions: chlorocebus sabaeus, vero; how it was run: as §1
MDCK [22] = test: Cytotoxicity against Influenza A virus subtype H1N1 infected MDCK cells by trypan blue exclusion method; assay type: cell-based, Canis lupus familiaris; conditions: dog
MDCK [23] = test: Cytotoxicity against Influenza A virus subtype H3N2 infected MDCK cells by trypan blue exclusion method; assay type: cell-based, Canis lupus familiaris; conditions: dog
MDCK [24] = test: Cytotoxicity against Influenza B virus infected MDCK cells by trypan blue exclusion method; assay type: cell-based, Canis lupus familiaris; conditions: dog
HeLa [25] = test: Cytotoxicity against Respiratory syncytial virus infected human HeLa cells by trypan blue exclusion method; assay type: cell-based; conditions: hela; how it was run: as §1
[26] = Cytotoxicity against Feline coronavirus infected cat CRFK cells by trypan blue exclusion method; assay type: cell-based, Felis catus; conditions: crfk; how it was run: as §1
Coxsackievirus B4 [27] = test: Antiviral activity against Human coxsackievirus B4 infected in african green monkey Vero cells assessed as protection from virus-induced cytopathogenicity after 2 days by MTT assay; assay type: functional, organism-based; conditions: Enterovirus B, 48 h
Human alphaherpesvirus 1 [28] = test: Antiviral activity against acyclovir-sensitive Herpes simplex virus 1 KOS infected in HEL cells assessed as protection from virus-induced cytopathogenicity after 2 to 3 days by MTT assay; assay type: functional, organism-based; conditions: Human alphaherpesvirus 1, KOS
Human alphaherpesvirus 1 [29] = test: Antiviral activity against Herpes simplex virus 1 KOS infected in HEL cells assessed as protection from virus-induced cytopathogenicity after 2 to 3 days by MTT assay; assay type: functional, organism-based; conditions: Human alphaherpesvirus 1, KOS
Vero [30] = test: Cytotoxicity against Sindbis virus infected african green monkey Vero cells by trypan blue exclusion method; assay type: cell-based; conditions: chlorocebus sabaeus, vero; how it was run: as §1
Vero [31] = test: Cytotoxicity against Reovirus 1 infected african green monkey Vero cells by trypan blue exclusion method; assay type: cell-based; conditions: chlorocebus sabaeus, vero; how it was run: as §1
Coxsackievirus B4 [32] = test: Antiviral activity against Human coxsackievirus B4 infected in human HeLa cells assessed as protection from virus-induced cytopathogenicity after 2 days by MTT assay; assay type: functional, organism-based; conditions: Enterovirus B, 48 h
[33] = Streptococcus viridans, 24 h, read-out: MIC
[34] = Proteus mirabilis, 24 h, read-out: MIC

Molecule	CC50 (HEL [1])	CC50 (HEL [2])	CC50 (HEL [3])	CC50 (HEL [4])	EC50 [5]	CC50 (HEL [6])	EC50 (Punta Toro virus)	EC50 (Influenza B virus)	EC50 (Human alphaherpesvirus 2)	EC50 (Influenza A virus [7])	CC50 [8]	EC50 [9]	EC50 (Feline coronavirus)	EC50 (Influenza A virus [10])	CC50 [11]	IC50 [12]	EC50 (Human respirovirus 3)	EC50 [13]	EC50 (Sindbis virus)	EC50 [15]	further results
O=c1[nH]c(=O)n([C@H]2C[C@H](O)[C@@H](CO)O2)cc1/C=C/Br [BRIVUDINE]	> 250000 nM	> 250000 nM	> 250000 nM	> 250000 nM	> 250000 nM	> 250000 nM															
GENTAMICIN SULFATE																					MIC (Klebsiella pneumoniae): > 1.73 µM; MIC (Streptococcus viridans): > 1.73 µM; MIC (Escherichia coli): > 1.73 µM; MIC (Proteus mirabilis): > 1.73 µM
CCCCCCCCCC(=O)Oc1ccc(/C=C/C(=O)CC(=O)/C=C/c2ccc(OC(=O)CCCCCCCCC)c(OC)c2)cc1OC					> 147 nM		> 147 nM	> 147 nM	> 147 nM	> 147 nM	> 81 nM	> 147 nM	> 29 nM	> 147 nM	> 79 nM	79 nM	> 147 nM	> 147 nM	> 147 nM	147 nM	IC50 [14]: 81 nM
COc1cc(/C=C/C(=O)CC(=O)/C=C/c2ccc(O)c(OC)c2)ccc1O [CURCUMIN]	> 2 nM	≥ 10 nM	> 2 nM	> 2 nM		> 2 nM	> 10 nM	> 271 nM	10 nM	> 271 nM		> 10 nM	> 271 nM	> 271 nM			> 10 nM	> 10 nM	> 10 nM	> 10 nM	CC50 (HeLa [16]): ≥ 10 nM; CC50 (Vero [17]): 54 nM; CC50 (Vero [18]): 54 nM; CC50 [19]: > 271 nM; MIC (Streptococcus viridans; [33]): 2.47 µM (≈ 0.91 µg/mL); EC50 (Felid alphaherpesvirus 1): > 271 nM; CC50 (HeLa [20]): ≥ 10 nM; CC50 (Vero [21]): 54 nM; CC50 (MDCK [22]): > 92 nM; CC50 (MDCK [23]): > 92 nM; CC50 (MDCK [24]): > 92 nM; CC50 (HeLa [25]): ≥ 10 nM; CC50 [26]: > 271 nM; EC50 (Coxsackievirus B4 [27]): > 10 nM; MIC (Proteus mirabilis; [34]): 1.23 µM (≈ 0.453 µg/mL); EC50 (Human alphaherpesvirus 1 [28]): 10 nM; EC50 (Human alphaherpesvirus 1 [29]): > 10 nM; CC50 (Vero [30]): 54 nM; CC50 (Vero [31]): 54 nM; EC50 (Coxsackievirus B4 [32]): > 10 nM
COc1cc(/C=C/C(=O)CC(=O)/C=C/c2ccc(OC(=O)CCC(NC(=O)c3ccc(NCc4cnc5nc(N)[nH]c(=O)c5n4)cc3)C(=O)O)c(OC)c2)ccc1OC(=O)CCC(NC(=O)c1ccc(NCc2cnc3nc(N)[nH]c(=O)c3n2)cc1)C(=O)O (stereo unspecified)	> 82 nM	> 82 nM	> 82 nM	> 82 nM	> 82 nM	> 82 nM	> 82 nM	> 82 nM	> 82 nM	> 82 nM	> 36 nM	> 82 nM	> 30 nM	> 82 nM	> 46 nM	46 nM	> 82 nM	> 82 nM	> 82 nM	> 82 nM	MIC (Klebsiella pneumoniae; Klebsiella pneumoniae, 24 h, read-out: MIC): 0.27 µM (≈ 0.328 µg/mL); CC50 (HeLa [16]): > 82 nM; CC50 (Vero [17]): > 82 nM; CC50 [19]: 11 nM; MIC (Streptococcus viridans; [33]): 0.27 µM (≈ 0.328 µg/mL); EC50 (Felid alphaherpesvirus 1): > 30 nM; CC50 (HeLa [20]): > 82 nM; MIC (Escherichia coli; Escherichia coli, 24 h, read-out: MIC): 0.27 µM (≈ 0.328 µg/mL); CC50 (Vero [21]): > 82 nM; CC50 (MDCK [24]): 82 nM; CC50 (HeLa [25]): > 82 nM; EC50 (Coxsackievirus B4 [27]): > 82 nM; MIC (Proteus mirabilis; [34]): 0.54 µM (≈ 0.656 µg/mL); EC50 (Human alphaherpesvirus 1 [28]): > 82 nM; IC50 [14]: 36 nM; EC50 (Human alphaherpesvirus 1 [29]): > 82 nM; CC50 (Vero [30]): > 82 nM; CC50 (Vero [31]): > 82 nM; EC50 (Coxsackievirus B4 [32]): > 82 nM
